Measured values as given in ChEMBL document CHEMBL3425440, “ent-Kaurane Diterpenoids from Chinese Liverworts and Their Antitumor Activities through Michael Addition As Detected in Situ by a Fluorescence Probe” (J Med Chem, 2015).

Key:
[1] = Cytotoxicity against human PC3 cells assessed as cell viability after 24 hrs by MTT assay; type: functional, cell-based; conditions: PC-3, 24 h
How it was run: (§1)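 Cells grown to about 50−70% confluence at 37 °C, 5% CO2, then exposed to compounds 24 h (DMSO vehicle control, cisplatin positive control). MTT (5 mg/mL stock) added for 4 h, formazan dissolved in DMSO, absorbance read at 570 nm. IC50 derived from percent viability; at least three independent experiments, mean ± SD.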

[2] = system: DU-145; test: Cytotoxicity against human DU145 cells assessed as cell viability after 24 hrs by MTT assay; type: functional, cell-based; conditions: DU-145, 24 h; how it was run: as §1
[3] = system: LNCaP; test: Cytotoxicity against human LNCAP cells assessed as cell viability after 24 hrs by MTT assay; type: functional, cell-based; how it was run: as §1
[4] = Cytotoxicity against human RWPE1 cells assessed as cell viability after 24 hrs by MTT assay; type: cell-based; conditions: RWPE-1, 24 h; how it was run: as §1
[5] = system: MDA-MB-231; test: Cytotoxicity against human MDA-MB-231 cells assessed as cell viability after 24 hrs by MTT assay; type: functional, cell-based; conditions: MDA-MB-231, 24 h; how it was run: as §1
[6] = system: NCI-H1299; test: Cytotoxicity against human NCI-H1299 cells assessed as cell viability after 24 hrs by MTT assay; type: functional, cell-based; conditions: NCI-H1299, 24 h; how it was run: as §1
[7] = Cytotoxicity against human SKOV3 cells assessed as cell viability after 24 hrs by MTT assay; type: functional, cell-based; conditions: SK-OV-3, 24 h; how it was run: as §1
[8] = system: LoVo; test: Cytotoxicity against human LoVo cells assessed as cell viability after 24 hrs by MTT assay; type: functional, cell-based; how it was run: as §1
[9] = Cytotoxicity against human T24 cells assessed as cell viability after 24 hrs by MTT assay; type: functional, cell-based; conditions: T-24, 24 h; how it was run: as §1
[10] = system: K562; test: Cytotoxicity against human K562 cells assessed as cell viability after 24 hrs by MTT assay; type: functional, cell-based; conditions: K562, 24 h; how it was run: as §1
[11] = Cytotoxicity against human HL60 cells assessed as cell viability after 24 hrs by MTT assay; type: functional, cell-based; conditions: HL-60, 24 h; how it was run: as §1
[12] = Cytotoxicity against human SH-SY5Y cells assessed as cell viability after 24 hrs by MTT assay; type: functional, cell-based; how it was run: as §1
[13] = Cytotoxicity against human A172 cells assessed as cell viability after 24 hrs by MTT assay; type: functional, cell-based; conditions: A 172, 24 h; how it was run: as §1
[14] = Cytotoxicity against human Saos2 cells assessed as cell viability after 24 hrs by MTT assay; type: functional, cell-based; conditions: SAOS-2, 24 h; how it was run: as §1

Measured: IC50

C=C1C(O)[C@@]23CC[C@H]4[C@@](C)(CCC[C@@]4(C)C(=O)OCCN4CCN(C)CC4)[C@@H]2CC[C@]1(O)C3 (stereo not given in full)
> 50 µM: [1] | [2] | [3] | [4] | [5] | [6] | [7] | [8] | [9] | [10] | [11] | [12] | [13] | [14]

C[C@@H]1C(=O)[C@@]23CC[C@@H]4C(C)(C)CCC[C@@]4(C)[C@@H]2[C@@H](O)C[C@@H]1C3
> 50 µM: [1] | [2] | [3] | [4] | [5] | [6] | [7] | [8] | [9] | [10] | [11] | [12] | [13] | [14]

C[C@@H]1C(=O)[C@H]2C[C@]1(O)CC1=C2[C@]2(C)CCC[C@](C)(CO)[C@H]2CC1
> 50 µM: [1] | [2] | [3] | [4] | [5] | [6] | [7] | [8] | [9] | [10] | [11] | [12] | [13] | [14]

C[C@H]1C(=O)[C@@]23CC[C@@H]4[C@@](C)(C=O)CCC[C@@]4(C)C2=CC[C@]1(O)C3
> 50 µM: [1] | [2] | [3] | [4] | [5] | [6] | [7] | [8] | [9] | [10] | [11] | [12] | [13] | [14]

CC1=C[C@]23C[C@H]1CC[C@H]2[C@@]1(C)[C@H](C[C@H]3O)C(C)(C)CC[C@@H]1O
> 50 µM: [1] | [2] | [3] | [4] | [5] | [6] | [7] | [8] | [9] | [10] | [11] | [12] | [13] | [14]

C=C1C(O)[C@@]23CC[C@H]4[C@@](C)(CCC[C@@]4(C)C(=O)O)[C@@H]2CC[C@]1(O)C3 (stereo not given in full)
> 50 µM: [1] | [2] | [3] | [4] | [5] | [6] | [7] | [8] | [9] | [10] | [11] | [12] | [13] | [14]

C[C@H]1C(=O)[C@@]23CC[C@@H]4C(C)(C)CCC[C@@]4(C)[C@@H]2[C@@H](O)C[C@@H]1C3
> 50 µM: [1] | [2] | [3] | [4] | [5] | [6] | [7] | [8] | [9] | [10] | [11] | [12] | [13] | [14]

C=C1[C@@H]2CC[C@]3(O)[C@@](CC[C@@H]4C(C)(C)CCC[C@]43C)(C2)[C@@H]1O
> 50 µM: [1] | [2] | [3] | [4] | [5] | [6] | [7] | [8] | [9] | [10] | [11] | [12] | [13] | [14]

C=C1C[C@@]23CC[C@H]4[C@@](C)(CCC[C@]4(C)C(=O)O)[C@@H]2CC[C@@H]1C3
> 50 µM: [1] | [2] | [3] | [4] | [5] | [6] | [7] | [8] | [9] | [10] | [11] | [12] | [13] | [14]

C[C@H]1C(=O)[C@@]23CC[C@@H]4C(C)(C)[C@H](O)CC[C@@]4(C)[C@@H]2[C@@H](O)C[C@@H]1C3
> 50 µM: [1] | [2] | [3] | [4] | [5] | [6] | [7] | [8] | [9] | [10] | [11] | [12] | [13] | [14]

C=C1[C@@H]2CC[C@@H]3[C@@](CC[C@@H]4C(C)(C)CC[C@H](O)[C@]43C)(C2)[C@H]1O
> 50 µM: [1] | [2] | [3] | [4] | [5] | [6] | [7] | [8] | [9] | [10] | [11] | [12] | [13] | [14]

C=C1[C@@H]2CC[C@H]3[C@]4(C)CCCC(C)(C)[C@H]4C[C@@H](O)[C@]3(C2)[C@@H]1O
> 50 µM: [1] | [2] | [3] | [4] | [5] | [6] | [7] | [8] | [9] | [10] | [11] | [12] | [13] | [14]

C=C1[C@@H]2CC(=O)[C@H]3[C@]4(C)CCCC(C)(C)[C@H]4CC[C@]3(C2)[C@@H]1O
> 50 µM: [1] | [2] | [3] | [4] | [5] | [6] | [7] | [8] | [9] | [10] | [11] | [12] | [13] | [14]

C=C1[C@@H](O)[C@@]23CC[C@@H]4C(C)(C)CCC[C@@]4(C)[C@@H]2CC[C@@H]1[C@H]3O
> 50 µM: [1] | [2] | [3] | [4] | [5] | [6] | [7] | [8] | [9] | [10] | [11] | [12] | [13] | [14]

C=C1[C@@H]2CC(=O)[C@H]3[C@]4(C)CCCC(C)(C)[C@H]4[C@@H](O)C[C@]3(C2)[C@@H]1O
> 50 µM: [1] | [2] | [3] | [4] | [5] | [6] | [7] | [8] | [9] | [10] | [11] | [12] | [13] | [14]
